Measurements as given in ChEMBL document CHEMBL5030534, “Discovery of Novel Anti-Breast-Cancer Inhibitors by Synergistically Antagonizing Microtubule Polymerization and Aryl Hydrocarbon Receptor Expression” (J Med Chem, 2021).
pIC50: −log10 of the molar value. The source made the active and inactive calls. The rule behind the calls is not given here.

Experiments:
[1] = system: MCF7; test: Induction of apoptosis in human MCF7 cells assessed as necrotic cells at 1 nM measured after 24 hrs by Annexin V-FITC and PI staining based flow cytometry assay (reference value: 0.28%); assay type: functional
[2] = system: MCF7; test: Induction of apoptosis in human MCF7 cells assessed as viable cells at 0.5 nM measured after 24 hrs by Annexin V-FITC and PI staining based flow cytometry assay (reference value: 96.8%); assay type: functional; details: read-out: Activity
[3] = system: MCF7; test: Induction of apoptosis in human MCF7 cells assessed as increase in cleaved Caspase-9 protein expression at 1 to 4 nM; assay type: functional, cell-based; details: dose 1-4 nM
Procedure, shortened: (§1)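 MCF-7 seeded 4 × 10⁵ per well for 24 h, then DMSO or compound at 1, 2, 4 nM for 24 h. Lysates protein-normalized to 3 mg/mL by BCA, resolved on 4–20% SDS-PAGE and immunoblotted. Bands quantified relative to β-actin (cell-cycle proteins) or GAPDH (apoptosis proteins); n = 3.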

[4] = target: T1, Cytochrome P450 1A1 (Homo sapiens, UniProt P04798); test: Inhibition of CYP1A1 signalling in human MCF7 cells assessed as reduction in CYP1A1 level incubated for 24 hrs by Western blot analysis; assay type: ADME, cell-based; details: mcf7, 24 h, at 1 to 4 nM, dose 1-4 nM
T1 sequence (P04798 whole entry): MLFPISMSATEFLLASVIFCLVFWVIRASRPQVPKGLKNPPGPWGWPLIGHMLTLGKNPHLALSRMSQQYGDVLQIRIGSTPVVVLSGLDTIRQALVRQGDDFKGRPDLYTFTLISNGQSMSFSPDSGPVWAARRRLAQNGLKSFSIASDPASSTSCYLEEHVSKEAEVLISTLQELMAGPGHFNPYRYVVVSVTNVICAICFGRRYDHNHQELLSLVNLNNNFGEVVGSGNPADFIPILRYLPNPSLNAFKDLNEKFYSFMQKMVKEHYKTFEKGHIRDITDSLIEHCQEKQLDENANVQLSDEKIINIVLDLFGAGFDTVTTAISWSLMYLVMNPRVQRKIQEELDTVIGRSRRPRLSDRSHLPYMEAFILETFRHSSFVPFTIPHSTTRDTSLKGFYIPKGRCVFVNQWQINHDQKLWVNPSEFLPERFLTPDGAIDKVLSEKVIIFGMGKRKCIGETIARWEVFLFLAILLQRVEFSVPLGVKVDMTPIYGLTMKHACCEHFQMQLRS
Procedure, shortened: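 MCF-7 cells seeded 4 × 10⁵ per well, grown 24 h, then exposed to DMSO or 1, 2, 4 nM for 24 h; BAY 2416964 served as AhR antagonist reference. Lysates adjusted to 3 mg/mL protein by BCA, resolved on 4−20% SDS-PAGE, immunoblotted; AhR and CYP1A1 bands normalized to GAPDH. Three independent runs.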

[5] = system: MCF7; test: Induction of apoptosis in human MCF7 cells assessed as increase in Bad protein expression at 1 to 4 nM; assay type: functional, cell-based; details: dose 1-4 nM; procedure, shortened: as §1
[6] = system: MCF7; test: Antitumor activity against human MCF7 cells xenografted in BALB/c nude mouse assessed as decrease in tumor weight at 0.5 mg/kg, iv administered every 2 days for 21 days and measured every 2 days; assay type: functional; set-up: scale not given: the % may be the effect or the level left; details: time 21 day
Procedure, shortened: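 MCF-7 cells (6 × 10⁶) injected subcutaneously into right flank of BALB/c nude mice; after 7 days animals randomized, eight per group. Dosing iv every 2 days for 21 days, vehicle 10% DMSO/5% Tween 80/85% saline. Tumor size and body weight recorded every 2 days; tumors excised and weighed at sacrifice.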

[7] = system: MCF7; test: Cell cycle arrest in human MCF7 cells assessed as decrease in Cdc2 protein expression; assay type: functional, cell-based; details: dose 1-4 nM; procedure, shortened: as §1
[8] = system: MCF7; test: Induction of apoptosis in human MCF7 cells assessed as viable cells at 1 nM measured after 24 hrs by Annexin V-FITC and PI staining based flow cytometry assay (reference value: 96.8%); assay type: functional; details: read-out: Activity
[9] = system: MCF7; test: Induction of apoptosis in human MCF7 cells assessed as early apoptotic cells at 2 nM measured after 24 hrs by Annexin V-FITC and PI staining based flow cytometry assay (reference value: 1%); assay type: functional
[10] = system: MCF7; test: Cell cycle arrest in human MCF7 cells assessed as increase in Cyclin B1 protein expression; details: dose 1-4 nM
[11] = system: MCF7; test: Induction of mitochondrial membrane potential loss in human MCF7 cells at 1 nM measured after 24 hrs by JC-1 staining based flow cytometry analysis (reference value: 3.01%); assay type: functional
[12] = system: L02; test: Antiproliferative activity against human L-O2 cells assessed as reduction in cell viability incubated for 48 hrs by MTT assay; assay type: cell-based; details: L02, 48 h
Procedure, shortened: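 Cells seeded at 5 × 10³ per well, incubated overnight, then exposed to a range of compound concentrations for 48 h. MTT added for 4 h, medium replaced with DMSO, absorbance read at 570 nm. MCF-7, L-O2 grown in DMEM; MCF-10A, MCF-7/ADR in RPMI 1640. Three independent runs.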

[13] = system: MCF7; test: Inhibition of cell migration in human MCF7 cells at 2 nM incubated for 24 hrs in presence of DMBA by inverted fluorescence microscopic method (reference value: 11.51%); assay type: functional; set-up: scale not given: the % may be the effect or the level left
[14] = system: MCF7; test: Induction of apoptosis in human MCF7 cells assessed as late apoptotic cells at 2 nM measured after 24 hrs by Annexin V-FITC and PI staining based flow cytometry assay (reference value: 1.5%); assay type: functional
[15] = system: MCF7; test: Induction of apoptosis in human MCF7 cells assessed as necrotic cells at 0.5 nM measured after 24 hrs by Annexin V-FITC and PI staining based flow cytometry assay (reference value: 0.28%); assay type: functional
[16] = system: MCF7; test: Induction of mitochondrial membrane potential loss in human MCF7 cells at 0.5 nM measured after 24 hrs by JC-1 staining based flow cytometry analysis (reference value: 3.01%); assay type: functional

inhibition (INH) [4]: Dose-Dependent Effect
SMILES: Cc1nc(N(C)c2ccc3c(c2)cc(C)n3C)c2ccccc2n1
Activity [1]: 3.27% | viability at 0.0005 µM [2]: 95% | Activity [3]: Active | Activity [5]: Active | Activity [6]: 73.2% | Activity [7]: Dose-Dependent Effect | viability at 0.001 µM [8]: 61.5% | Activity [9]: 6.9% | Activity [10]: Dose-Dependent Effect | Activity [11]: 6.49% | pIC50 [12]: 8.34 | Activity [13]: 6.34% | Activity [14]: 44.7% | Activity [15]: 0.52% | Activity [16]: 6.49%
